Screening results deposited in PubChem BioAssay by Johns Hopkins Ion Channel Center.
Compounds with a hit are over-represented: about 2.3% of the library has one in this group of screens.
TRPC4 PAM – positive allosteric modulators of TRPC4, primary screen, cell-based, mouse TRPC4beta, HEK293 mu-opioid, Fluo-4 calcium; Short transient receptor potential channel 4 (Mus musculus), Q9QUQ5; B-score at 10 µM; hit rate 0.42% among 310,000; DAMGO EC20, Fluo-4 Ca2+ flux; active compounds read high;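 active = B-score of calcium response area above 5 SD of library B-scores, with initial fluorescence ratio within 5 SD of library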;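 note: B-score of integrated fluorescence ratio over time as area under calcium response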
Target sequence (Q9QUQ5 whole entry, looked up): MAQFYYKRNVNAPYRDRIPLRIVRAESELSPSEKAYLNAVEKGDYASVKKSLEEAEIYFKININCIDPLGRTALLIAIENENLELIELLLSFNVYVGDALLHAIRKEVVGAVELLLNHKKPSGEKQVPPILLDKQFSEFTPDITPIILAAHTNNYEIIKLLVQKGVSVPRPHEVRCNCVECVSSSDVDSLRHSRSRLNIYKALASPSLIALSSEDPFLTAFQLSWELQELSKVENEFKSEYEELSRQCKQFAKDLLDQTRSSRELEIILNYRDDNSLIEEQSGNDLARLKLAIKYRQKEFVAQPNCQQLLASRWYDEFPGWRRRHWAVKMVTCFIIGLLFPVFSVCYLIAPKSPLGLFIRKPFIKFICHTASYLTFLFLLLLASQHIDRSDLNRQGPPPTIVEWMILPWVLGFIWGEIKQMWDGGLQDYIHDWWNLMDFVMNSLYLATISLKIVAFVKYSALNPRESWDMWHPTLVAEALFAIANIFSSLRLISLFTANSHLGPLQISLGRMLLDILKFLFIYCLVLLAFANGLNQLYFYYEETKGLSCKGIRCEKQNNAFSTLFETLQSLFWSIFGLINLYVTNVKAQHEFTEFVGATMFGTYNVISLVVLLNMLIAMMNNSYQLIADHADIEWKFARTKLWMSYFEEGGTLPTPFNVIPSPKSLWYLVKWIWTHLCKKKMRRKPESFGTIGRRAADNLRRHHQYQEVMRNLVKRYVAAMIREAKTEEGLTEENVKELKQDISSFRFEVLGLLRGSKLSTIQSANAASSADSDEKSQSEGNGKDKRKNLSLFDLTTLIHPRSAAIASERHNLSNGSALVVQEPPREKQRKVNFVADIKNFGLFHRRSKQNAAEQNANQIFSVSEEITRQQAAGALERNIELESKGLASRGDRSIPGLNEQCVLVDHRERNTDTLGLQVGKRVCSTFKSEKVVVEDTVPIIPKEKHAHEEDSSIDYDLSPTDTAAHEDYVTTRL
TRPC4 act – activators of mouse TRPC4 channel, primary screen, Fluo4 calcium, HEK293 TRPC4beta/mu-opioid cells | Fluo4 calcium fluorescence; active compounds read high | hit rate 0.49% among 310,000 | B-score at 10 µM | AID 2237, 2010;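 active = B-score above 5 SD of library B-scores, and initial fluorescence ratio not above library mean plus 5 SD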;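 note: positive B-score marks a calcium rise read as TRPC4 activation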
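Assay system: HEK293 stable line with TRPC4beta plus mu-opioid receptor. Times: dye 45 min RT, read 110 s. Measured by: kinetic Fluo4 calcium fluorescence. Measure: B score of integrated ratio. Controls: assay buffer as low control, maximal DAMGO as high control.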
TRPC6 activator – mouse TRPC6 channel activators, primary screen, cell-based, HEK293, membrane potential dye; Short transient receptor potential channel 6 (Mus musculus), Q61143; HEK293-TRPC6 membrane potential dye fluorescence; active compounds read high; B-score at 10 µM; hit rate 0.13% among 310,000; AID 2550, 2010;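 active = B-score of the integrated fluorescence ratio above library mean plus 3 SD, and starting fluorescence ratio within library mean plus 5 SD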;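 note: higher score means more depolarization so channel activation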
TRPC6 inh – mouse TRPC6 channel inhibitors, primary screen, cell-based, HEK293, membrane potential dye. Short transient receptor potential channel 6 (Mus musculus), Q61143. B-score at 10 µM. ACh-evoked depolarization; active compounds read low. hit rate 1.1% among 310,000;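 active = B-score under library mean minus 3 SD, initial fluorescence not abnormally high, positive integrated signal ratio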;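 note: B-score derived from integrated fluorescence ratio over the kinetic read; more negative B-score means stronger inhibition of depolarization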
TRPC4 block – inhibitors of mouse TRPC4 channel, primary screen, Fluo4 calcium, HEK293 TRPC4beta/mu-opioid cells | Short transient receptor potential channel 4 (Mus musculus), Q9QUQ5 | AID 2247, 2010 | DAMGO-evoked Fluo4 calcium flux; active compounds read low | B-score at 10 µM | hit rate 0.39% among 300,000;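 active = B-score over 3 SD under the library average, no early fluorescence shift, positive overall ratio signal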
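System: stable TRPC4beta/mu-opioid receptor HEK293 cells; Dosing: single-point compound dosing; Measured by: Fluo4 Ca2+ flux fluorescence; Read-out basis: per-well B score of integrated baseline-normalized Fluo4 ratio.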
TRPC4 sel inh 2 – mouse TRPC4 off-target activity of TRPC6 inhibitors, second screen; shares compounds with TRPC6 inh; HEK293 TRPC4/MOR, membrane potential dye fluorescence; channel activated by saturating DAMGO dose; inhibition, % at 10 µM; hit rate 42% among 920;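 active = compounds whose fluorescence signal differed from control wells by over 3 SD, either direction, in both duplicate plates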
TRPC4 spec – mouse TRPC4 modulation by TRPC6 hits, confirmation, selectivity assay for TRPC6 inhibitor project, cell-based, HEK293 TRPC4/mu-opioid, membrane potential dye; membrane potential fluorescence; activity change, negative = inhibition, % at 10 µM; shares compounds with TRPC6 inh; hit rate 61% among 920;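 active = rise or fall in signal beyond 3 SD of buffer-only wells in both replicate plates, either sign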;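 note: integrated kinetic ratio of fluorescence range over baseline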
HEK293 MPD ctr 2-1 – nonspecific membrane potential effects, parental HEK293, confirmation, counter-screen for TRPC6 inhibitor project, cell-based, second counter screen | hit rate 31% among 920 | signal change vs control, % at 10 µM | parental HEK293 membrane potential dye fluorescence; maximal acetylcholine challenge after compound addition | AID 2779, 2010 | shares compounds with TRPC6 inh;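 active = membrane potential signal moving either way by over 3 SD of the maximum-effect control, in both duplicate plates, meaning non-specific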
HEK293 MPD ctr-1 – membrane potential modulation in parental HEK293, confirmation, counter-screen for TRPC6 inhibitor project, cell-based | parental HEK293 membrane potential dye fluorescence | hit rate 60% among 920 | membrane potential signal change, % at 10 µM | shares compounds with TRPC6 inh;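 active = membrane potential signal shifting up or down by more than 3 SD of buffer-only wells, on both duplicate plates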
HEK293 MPD ctr-2 – parental HEK293 membrane potential modulation, confirmation, counter-screen for TRPC6 modulator project, cell-based; shares compounds with TRPC6 inh; membrane potential dye fluorescence; membrane potential signal change, % at 10 µM; hit rate 51% among 2,400; AID 488924, 2010;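 active = membrane potential signal moves up or down beyond 5 SD from buffer-only wells, on both duplicate plates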
HEK293 MPD ctr 2-2 – second check of TRPC6 modulator effects in parental HEK293 cells; shares compounds with TRPC6 inh; membrane potential dye fluorescence; after compound, maximal acetylcholine stimulation; inhibition, % at 10 µM; hit rate 14% among 2,400;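 active = membrane potential signal drops by more than 5 SD from the mean control signal, in both duplicate plates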;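 note: plate controls were acetylcholine ECmax control wells for no effect and buffer only wells for full effect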
TRPC4 ctr mod – TRPC4 modulation by TRPC6 hit compounds, confirmation, selectivity assay for TRPC6 modulator project, cell-based, HEK293 TRPC4/mu-opioid, membrane potential dye, mouse | shares compounds with TRPC6 inh | membrane potential fluorescence | percent change from control (negative = decrease, positive = increase), % at 10 µM | hit rate 69% among 2,400;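 active = membrane potential signal moved up or down beyond 5 SD of buffer control wells, in both duplicate plates, actives on both sides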;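 note: plate controls were assay buffer wells for no effect and DAMGO maximal-effect wells for full effect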
TRPC4 ctr inh 2 – second selectivity test of TRPC6 modulators against mouse TRPC4; shares compounds with TRPC6 inh; HEK293 TRPC4/mu-opioid, membrane potential dye fluorescence; stimulated with maximal-effect DAMGO; inhibition, % at 10 µM; hit rate 55% among 2,400; AID 488928;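 active = drop in membrane potential signal beyond 5 SD of the control wells in both duplicate plates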;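 note: TRPC4 counter screen for TRPC6 hits run under conditions tuned for TRPC6 not TRPC4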
TRPC6 block conf – mouse TRPC6 channel inhibitors, confirmation, HEK293 cells, membrane potential dye, duplicate; shares compounds with TRPC6 inh; ACh-evoked depolarization; inhibition, % at 10 µM; hit rate 43% among 3,300; AID 488960, 2010;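 active = fluorescence ratio falls more than 5 SD below the full-stimulation control mean, in both duplicate runs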;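 note: integrated fluorescence ratio of peak minus minimum over baseline after agonist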
TRPC6 act conf – mouse TRPC6 channel activators, confirmation, HEK293 cells, membrane potential dye, duplicate | shares compounds with TRPC6 inh | HEK293-TRPC6 membrane potential dye fluorescence, FDSS | activation, % at 10 µM | hit rate 11% among 2,800;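 active = ratio signal rise beyond 5 SD above unstimulated control wells' mean, seen in both duplicate runs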;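 note: plate controls were buffer EC0 wells for no effect and acetylcholine ECmax response for full effect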
Starred values were filed as active, the others as inactive; i = inactive; / = no result given; + = active, no number.

SMILES	TRPC4 PAM	TRPC4 act	TRPC6 activator	TRPC6 inh	TRPC4 block	HEK293 MPD ctr-2	HEK293 MPD ctr 2-2	TRPC4 ctr mod	TRPC4 ctr inh 2	TRPC6 block conf	TRPC6 act conf	others
Oc1ccccc1Nc1nc(NCc2ccco2)c2ccccc2n1	i	i	i	-8.5*	-6*	/	/	/	/	i	i	TRPC4 sel inh 2=74%*;TRPC4 spec=i;HEK293 MPD ctr 2-1=i;HEK293 MPD ctr-1=i
CCN(CC)CCCNc1nc2ccccc2c2nc(-c3ccncc3)nn12	i	i	i	-7.2*	i	/	/	/	/	69%*	i	TRPC4 sel inh 2=61%*;TRPC4 spec=-23%*;HEK293 MPD ctr 2-1=-0.5%*;HEK293 MPD ctr-1=-316%*
O=C(OC(c1ccccc1)c1nccc2ccccc12)c1cc([N+](=O)[O-])cc([N+](=O)[O-])c1 (stereo unspecified)	i	i	i	i	i	/	/	/	/	/	/
CC(C)(C)c1ccc(/C=N/NC(=S)NCc2ccccc2)cc1	i	i	i	i	i	/	/	/	/	/	/
Oc1cccc(Nc2nc(NCC3CCCO3)c3ccccc3n2)c1 (stereo unspecified)	i	i	i	i	i	/	/	/	/	/	/
CN1c2cccc3cccc(c23)N(C)C1(C)C	i	i	i	i	i	/	/	/	/	/	/
CCc1ccc(-c2nc(CN3CCC(C(=O)NCCN(CC)c4ccccc4)CC3)c(C)o2)cc1	i	i	i	-5.6*	i	i	i	i	62%*	i	i
Fc1cccc(CCN2CCNC[C@@H]2Cc2ccccc2)c1	i	i	i	-5.4*	i	i	i	i	39%*	i	i
CSCCNC(=O)c1ccc2nc(C3CCCCC3)oc2c1	i	i	i	i	i	/	/	/	/	/	/
COc1cc(C(=O)NCCC(=O)NC(C)CCc2ccccc2)cc(OC)c1OC (stereo unspecified)	i	i	i	i	i	/	/	/	/	/	/
O=C(NCCO)C(=O)c1c(-c2ccc(Cl)cc2)cc2ccccn12	i	i	i	i	i	/	/	/	/	/	/
CCCCOc1ccc(S(=O)(=O)NNC(=O)c2cc3ccccc3o2)cc1	i	i	i	-5.2*	i	i	i	i	i	i	i
CN(CC(=O)Nc1ccccc1Cl)C(=O)c1cc(-c2cccs2)nn1-c1ccccc1	i	i	i	i	i	/	/	/	/	/	/
COCCCn1c(=N)c(C(=O)NCC2CCCO2)cc2c(=O)n3cccc(C)c3nc21 (stereo unspecified)	i	i	i	-6.4*	i	146%*	80%*	20%*	28%*	40%*	i
CCN1CCN(c2cc(C)c3cc(NC(=O)c4cncc(Br)c4)ccc3n2)CC1	i	i	i	-11*	i	/	/	/	/	i	i	TRPC4 sel inh 2=i;TRPC4 spec=-17%*;HEK293 MPD ctr 2-1=i;HEK293 MPD ctr-1=-164%*
CCOC(=O)c1c(N=CN(C)C)c2cc([N+](=O)[O-])cnc2n1C	i	i	i	-5.7*	i	-146%*	i	-23%*	44%*	54%*	i
CCC(CC)COC(=O)C(C#N)c1nc2ccccc2nc1N1CCN(CC)CC1 (stereo unspecified)	i	i	i	-9.8*	i	/	/	/	/	63%*	i	TRPC4 sel inh 2=50%*;TRPC4 spec=i;HEK293 MPD ctr 2-1=i;HEK293 MPD ctr-1=i
CCCN1C2CCCC1CC(NC(=O)Nc1ccc(C(C)C)cc1)C2 (stereo unspecified)	i	i	i	i	i	/	/	/	/	/	/
C=CCC1(N(C(C)=O)c2ccccc2C)CCCCC1	i	i	i	-9.4*	i	/	/	/	/	i	i	TRPC4 sel inh 2=i;TRPC4 spec=-0.4%*;HEK293 MPD ctr 2-1=i;HEK293 MPD ctr-1=0.5%*
Nc1c2c(nc3ccn(-c4ccccc4)c(=O)c13)CCCCC2	i	i	i	-5.4*	i	-151%*	i	-28%*	38%*	i	i
CSc1nc2ccc(NC(=O)c3ccc(=O)n(C)n3)cc2s1	i	i	i	-5.1*	i	i	i	i	i	i	i
CCOC(=O)c1[nH]n(-c2ccc(Cl)cc2)c(=O)c1C	i	i	i	-7.8*	i	/	/	/	/	i	i	TRPC4 sel inh 2=i;TRPC4 spec=i;HEK293 MPD ctr 2-1=i;HEK293 MPD ctr-1=i
